PostGolgi ctrl: yeast control strain growth, post-Golgi counter-screen; efflux-deficient yeast background strain, growth absorbance A615, 16 h; inhibition, % at 10 µM; hit rate 5% among 98,000
E coli WT exp: blocks growth of wild type E. coli BW25113. AID 710. hit rate 0.15% among 98,000. OD600 absorbance. growth inhibition, % at 100 µM;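 active = growth inhibition above about 50% at one test dose, limit read from the data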;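 also: growth measured after 20 h incubation at 37 °C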
tolC growth inh: growth inhibitors of E. coli BW25113 tolC mutant | AID 573 | growth inhibition, % at 10 µM (by protocol) | OD615 | hit rate 2.2% among 65,000;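 active = growth inhibition at or above a cutoff equal to the mean over every tested compound plus 3 SD, cut at about 60% in these data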;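 also: growth measured after 20 h incubation at 37 °C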
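Test system: E. coli BW25113 ΔtolC::kan bacteria | Medium: Kanamycin-containing LB broth (50 µg/mL) | Dosing: One dose of 10 µM final | Times: 20 h incubation with compound, 37 °C | Detection: Optical density read at 615 nm | Read-out basis: Percent growth inhibition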
D1 allo mod: allosteric modulators of human D1 dopamine receptor | P21728 | HEK293 D1, CRE-luciferase, dopamine EC30 potentiation; actives deviate in either direction | B-score at 10 µM | hit rate 5.9% among 58,000 | AID 641;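 active = luminescence count or its row- and column-corrected plate score outside the 99.7% band of the plate's sample wells, on either side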
hDAT+cocaine: modulates human dopamine transporter uptake under cocaine. hit rate 1.3% among 110,000. Q01959. LLC-PK1 hDAT cells, [14C]-dopamine uptake with cocaine IC80; actives deviate in either direction. AID 449768. B-score at 10 µM;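 active = Z score or B-score, a plate-position-corrected score, falls beyond the plate's 99.7% confidence bounds, in either direction; inactive = both scores lie inside the 99.7% bounds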;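 also: scored against the spread of the other compound wells on the same plate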
Target sequence (Q01959 whole entry, looked up): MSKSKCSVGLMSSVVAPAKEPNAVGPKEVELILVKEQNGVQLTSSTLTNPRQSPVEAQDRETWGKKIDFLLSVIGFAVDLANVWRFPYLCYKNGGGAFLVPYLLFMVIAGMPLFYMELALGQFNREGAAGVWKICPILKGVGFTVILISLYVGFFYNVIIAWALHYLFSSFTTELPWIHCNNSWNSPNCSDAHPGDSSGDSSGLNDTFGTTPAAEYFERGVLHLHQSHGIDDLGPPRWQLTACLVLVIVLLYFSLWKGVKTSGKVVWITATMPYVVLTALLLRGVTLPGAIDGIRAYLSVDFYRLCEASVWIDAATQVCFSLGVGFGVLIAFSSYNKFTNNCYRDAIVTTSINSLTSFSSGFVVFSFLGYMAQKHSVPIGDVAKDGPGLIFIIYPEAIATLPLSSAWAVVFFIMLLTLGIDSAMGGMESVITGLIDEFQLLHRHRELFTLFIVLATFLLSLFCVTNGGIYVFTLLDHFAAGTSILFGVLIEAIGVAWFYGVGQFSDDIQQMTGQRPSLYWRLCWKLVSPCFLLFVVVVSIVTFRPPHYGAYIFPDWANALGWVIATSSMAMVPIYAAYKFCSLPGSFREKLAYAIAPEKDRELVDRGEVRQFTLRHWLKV
PostGolgi yeast: growth inhibition of a yeast mutant, post-Golgi transport screen. post-Golgi transport phenotypic cell assay. inhibition, % at 10 µM. hit rate 0.9% among 98,000;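 also: yeast cells grown in 1536-well plates; yeast grown about 18 h at 30C before absorbance read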
D1 mod confirm: D1 receptor (human) allosteric modulation, confirmed | shares compounds with D1 allo mod | HEK293 D1 CRE-luciferase, dopamine EC30 potentiation; active compounds read high | luminescence at 10 µM | hit rate 88% among 2,200;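 active = luminescence in either of two replicates above the same-plate mean plus 3 SD of the low-dose dopamine control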
D1 no dopamine: D1 (human) signaling in absence of dopamine. AID 646. hit rate 0.8% among 1,900. shares compounds with D1 allo mod. HEK293 D1 CRE-luciferase, luminescence, no dopamine; active compounds read high. luminescence at 10 µM; in the data active = luminescence above about 3900
Isoprot counter: counter-screen for D1 modulators: isoproterenol response in HEK293 cells; shares compounds with D1 allo mod; HEK293 D1 CRE-luciferase, isoproterenol EC30 counter-screen; calls only at 10 µM; hit rate 63% among 2,200;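 active = luminescence in either replicate above plate mean of wells with a partly effective reference agonist dose plus 3 SD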;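 also: isoproterenol raises cAMP through native beta-adrenoceptor Gs so signal bypasses D1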
Numbers without * were called inactive; i = inactive; . = no result given; + = active, no number. Shown are actives, neighbours in structure and some others; about 9.3% of the full set was active somewhere. Rule as the data show it, unless noted: active = inhibition above about 30%; inactive = the rest.

SMILES | PostGolgi ctrl | E coli WT exp | tolC growth inh | D1 allo mod | hDAT+cocaine | PostGolgi yeast | D1 mod confirm | D1 no dopamine | Isoprot counter
COc1ccc(NC(=S)NC(NC(=O)/C=C/c2ccccc2)C(Cl)(Cl)Cl)cc1 (stereo not drawn) | 1.2 | -7.0 | . | . | -1.15 | -1.4 | . | . | .
O=C(NCC(=O)N(Cc1ccccc1)C(C(=O)NC1CCCC1)c1ccco1)c1ccco1 (stereo not drawn) | 3.3 | -8.0 | -3.8 | -0.84 | 0.962 | -0.8 | . | . | .
CCOc1nc(CC)nc(NC(=O)NS(=O)(=O)c2ccccc2Cl)n1 | 7.5 | -1.0 | -12.5 | 1.06 | -0.757 | -3.0 | . | . | .
CC(=O)N1CC=CC1(C)C(=O)O (stereo not drawn) | . | . | . | . | -0.0332 | . | . | . | .
Cc1ccc(CNC(=O)CN(C)S(=O)(=O)c2cccc3nsnc23)cc1 | 25.9 | 5.0 | 3.1 | -0.0209 | 0.177 | -0.2 | . | . | .
COc1ccc(CC(=O)Nc2nccs2)cc1OC | . | . | -5.0 | . | . | . | . | . | .
CN(Cc1ccccc1)c1nc2c(c(=O)[nH]c(=O)n2C)n1CCCc1ccccc1 | 25.5 | -26.0 | 59.1 | 5.13* | 0.701 | 8.4 | 12224* | 1632 | +
CC(=O)Nc1cccc(NC(=O)C2CC(=O)N(c3ccc(C)cc3)C2)c1 (stereo not drawn) | 10.1 | 1.0 | -4.6 | -0.0281 | -1.33 | -2.5 | . | . | .
Nc1nc2n(n1)C(c1ccco1)CC(c1ccccc1)N2 (stereo not drawn) | -0.7 | 8.0 | -13.3 | 13.5* | 0.411 | 7.2 | 20620* | 1600 | +
COc1ccc(N2CCN(S(=O)(=O)c3cccs3)CC2)cc1 | -8.1 | -10.0 | -1.4 | 5.02* | -0.0651 | 0.7 | 9608* | 1628 | i
O=C(CN1C(=O)NC2(CCc3ccccc32)C1=O)Nc1cc(C(F)(F)F)ccc1N1CCOCC1 (stereo not drawn) | . | . | 25.1 | . | -0.229 | . | . | . | .
CCCn1c(=O)c2ccccc2n2c(SCc3cc(=O)n4ccsc4n3)nnc12 | . | . | -11.3 | 2.51 | . | . | . | . | .
Cc1cc(-c2ccc(F)cc2)nc2cc(C(N)=O)nn12 | 21.8 | -1.0 | 9.2 | 10.3* | -0.128 | 0.7 | 15420* | 1800 | +
O=C(O)c1ccc(CSc2nnc(COc3ccc(Cl)cc3Cl)o2)cc1 | 5.8 | 3.0 | 57.4 | 5.59* | 0.0089 | -0.5 | 10144* | . | +
COC(=O)c1sc(=S)sc1C(=O)OC | 12.6 | 14.0 | -19.8 | 3.29* | 0.207 | 0.3 | 8136* | 1608 | i
O=C(Cn1cnc2cc(Cl)ccc2c1=O)Nc1ccc2c(c1)OCO2 | 4.9 | -2.0 | . | . | 0.497 | 3.6 | . | . | .
CCSc1oc(-c2cccs2)nc1S(=O)(=O)c1ccccc1 | 29.1 | -22.0 | 50.1 | 14.9* | -0.455 | -4.2 | 18740* | 1592 | +
CC(C)CC(=O)Nc1cccc(C(=O)Nc2ccccc2C(=O)O)c1 | 4.1 | 4.0 | . | . | 1.18 | 1.6 | . | . | .
COc1ccc(NC(=O)CSc2nc3ccccc3c(=O)n2-c2ccc3c(c2)OCO3)c(OC)c1 | 21.4 | -6.0 | 9.6 | 3.92* | -0.101 | -2.9 | 8076* | 1568 | +
C/C=C/CSc1nc2c(c(=O)[nH]c(=O)n2C)n1C(C)C | -2.9 | 0.0 | -1.6 | 5.97* | -0.176 | 11.4 | 12796* | 1768 | +
N#Cc1c(N)nc(SCc2ccccc2)c(C#N)c1-c1ccco1 | 37.4* | -5.0 | 2.4 | 4.25* | -0.0125 | 7.5 | 9744* | 1440 | +
CCOC(=O)c1c(C)n(O)c2ccc(Cl)cc2c1=O | -1.6 | 4.0 | 11.2 | -0.388 | -0.36 | -3.4 | . | . | .
N=c1c(C(=O)NC2CCCCC2)cc2c(=O)n3ccccc3nc2n1CCN1CCOCC1 | . | . | -15.3 | 0.219 | . | . | . | . | .
CCCCCn1c(Sc2nc3ccccc3s2)nc2c1c(=O)[nH]c(=O)n2C | 34.7* | -7.0 | 23.7 | 16.6* | 1.41 | 1.5 | 22672* | 1660 | +
CC(=O)Nc1ccc(C2NC(=O)c3ccccc3O2)cc1 (stereo not drawn) | -6.5 | 1.0 | -9.0 | 3.06* | -0.0178 | 22.1 | 4184 | 1712 | i
SMILES | PostGolgi ctrl | E coli WT exp | tolC growth inh | D1 allo mod | hDAT+cocaine | PostGolgi yeast | D1 mod confirm | D1 no dopamine | Isoprot counter
O=C(CSc1nnc2sc3ccccc3n12)NCc1ccc2c(c1)OCO2 | . | . | 2.2 | -0.00523 | 0.565 | . | . | . | .
CCCCn1c(=N)n(CC(O)COc2cccc(C)c2)c2ccccc21 (stereo not drawn) | 18.8 | 29.0 | 46.5 | -0.782 | -0.127 | -0.3 | . | . | .
Cc1sc2ncnc(SC(C)C#N)c2c1C (stereo not drawn) | 8.5 | -8.0 | 1.3 | 4.94* | -0.353 | -1.3 | 6756 | 1584 | i
COc1ccc(C(=O)N2CCN=C2SCc2cccnc2)cc1OC | -5.6 | 0.0 | -14.7 | 4.81* | 0.0295 | -7.8 | 9852* | 1576 | +
CCOC(=O)c1cnc(SCC(=O)c2ccccc2)nc1N | -12.3 | -2.0 | 3.0 | -0.844 | -0.91 | -2.9 | . | . | .
CCn1c2ccccc2c2nc3ccccc3nc21 | 34.4* | 0.0 | 35.0 | 5.61* | 0.222 | -4.4 | 15700* | . | i
COc1cc(C(=O)Nc2ccccn2)cc(OC)c1OC | 1.7 | 7.0 | -2.1 | . | 0.0102 | -5.5 | . | . | .
COc1ccc2cc3c(N)nn(C(=O)Cc4ccccc4OC)c3nc2c1 | -0.1 | -16.0 | 18.6 | 2.6* | 0.871 | -3.5 | 8828* | 1504 | i
CCOC(=O)C(C)Sc1nc2c(c(=O)[nH]c(=O)n2C)n1C/C=C(/C)Cl (stereo not drawn) | 3.8 | 27.0 | 10.1 | 9.27* | -0.0144 | 10.0 | 12104* | 1572 | +
CC(C)CCn1c(SCc2ccc(Cl)cc2)nc2c1c(=O)[nH]c(=O)n2C | 19.3 | -17.0 | -0.6 | 13.6* | 0.54 | 15.4 | 13248* | . | +
CCc1nc2scc(-c3ccccc3)c2c(=O)n1N | 11.9 | 4.0 | -5.4 | 6.55* | -0.00834 | -4.8 | 14056* | 1596 | +
COc1cc(OC)c(C(=O)CCCN2CCCC2)c(OC)c1 | . | . | . | . | -0.769 | . | . | . | .
O=C(Nc1ccc(OCC(F)(F)C(F)F)c(C(F)(F)F)c1)c1ccccc1 | . | . | . | . | -1.04 | . | . | . | .
COc1cccc(C(=O)Nc2nnc(-c3cccs3)s2)c1 | 8.6 | -26.0 | . | . | -0.491 | -2.7 | . | . | .
COc1cc(C(CCN2CCCCC2)c2c(OC)cc(OC)c3c(C)cc(=O)oc23)cc(OC)c1OC (stereo not drawn) | . | . | . | . | 0.159 | . | . | . | .
CCC(C(=O)Nc1cc(C)nn1-c1nc(C)cc(C)n1)c1ccccc1 (stereo not drawn) | 48.0* | 5.0 | 55.9 | 9.86* | -0.202 | 17.1 | 12296* | . | +
COc1cc(-c2cc(=O)c3c(O)c(OC)c(OC)c(O)c3o2)ccc1O | . | . | . | . | 0.58 | . | . | . | .
Cn1cnc2c1c(=O)n(Cc1cccc(Br)c1)c(=O)n2C | 10.2 | 4.0 | 1.5 | 10.5* | 0.0276 | 3.3 | 12308* | 1656 | +
